The subject of this assay is Huh 7.5 HCV Rluc replicon, HCV RNA qRT-PCR, 72 h. The assay is described as follows: effect on HCV RNA in replicon cells – RT-PCR, Huh 7.5 Rluc replicon cells, orthogonal assay for HCV NS3 helicase inhibitor project, late-stage follow-up (AID 623968). The procedure, abridged: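 material = Huh 7.5 human hepatoma cells carrying HCV Rluc replicon | times = 72 h compound exposure at 37 °C, 5% CO2 | technique = One-step TaqMan qRT-PCR of HCV 5'UTR, 1 µg total RNA input | read-out = IC50 from fitted curve of rRNA-normalized HCV RNA versus DMSO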

This passage reports IC50 results from PubChem BioAssay AID623968 (The Scripps Research Institute Molecular Screening Center, 2012).

The structures appear in SMILES notation. Calls of active or inactive are those of the source.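 How the source made its calls: active means compounds cutting HCV replicon RNA in liver cells with IC50 no higher than 50000 nM; inactive means the rest.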

By IC50 is commonly meant the concentration at which inhibition is half-maximal.

Turning to `Cc1ccc2nc(-c3ccc4nc(-c5ccc(NC(=O)c6cccc(Cl)c6)cc5)sc4c3)sc2c1S(=O)(=O)O`, the IC50 was > 25 µM (inactive).

Regarding `Cc1ccc2nc(-c3ccc4nc(-c5ccc(NC(=O)c6cc(C(F)(F)F)cc(C(F)(F)F)c6)cc5)sc4c3)sc2c1S(=O)(=O)O`, the IC50 was 5 µM.
